The values that follow come from ChEMBL document CHEMBL1141147, “Development of dual-acting benzofurans for thromboxane A2 receptor antagonist and prostacyclin receptor agonist: synthesis, structure-activity relationship, and evaluation of benzofuran derivatives” (J Med Chem, 2005).

Experiment [1] concerns the target Prostacyclin receptor (Homo sapiens, UniProt P43119). Description: Inhibition of [3H]APS-314d binding to prostacyclin receptors (IP) of human platelet membrane. Put shortly:
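Human platelet membranes (10 μg protein; freeze-thawed washed platelets, 40000g pellet) in 50 mM Tris, 5 mM MgCl₂, pH 7.4 were incubated with [³H]APS-314d sodium and compound for 60 min at 4 °C. Bound ligand was separated by GF/C filtration and counted by liquid scintillation. Nonspecific binding was set with 10 μM APS-314d sodium. Ki was derived from IC50 via the Cheng–Prusoff form.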

For experiment [2], the target named is T1, Thromboxane A2 receptor (Homo sapiens, UniProt P21731).
T1 sequence (P21731 whole entry): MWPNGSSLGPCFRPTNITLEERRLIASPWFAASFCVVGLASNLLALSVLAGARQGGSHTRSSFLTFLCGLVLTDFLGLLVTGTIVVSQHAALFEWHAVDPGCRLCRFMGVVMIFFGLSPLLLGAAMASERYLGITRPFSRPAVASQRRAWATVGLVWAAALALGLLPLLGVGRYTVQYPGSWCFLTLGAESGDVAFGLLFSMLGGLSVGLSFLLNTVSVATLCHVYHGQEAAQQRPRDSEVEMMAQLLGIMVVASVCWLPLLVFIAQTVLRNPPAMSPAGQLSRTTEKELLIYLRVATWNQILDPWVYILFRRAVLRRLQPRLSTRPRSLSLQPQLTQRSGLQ
As to the kind of experiment: Inhibition of [3H]SQ-29,548 binding to thromboxane A2 receptors (TP) of human platelet membrane. Put shortly:
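Washed human platelets from citrated, indomethacin-treated blood were freeze-thawed three times. Membranes were pelleted at 40000g and used at 10 μg protein in 50 mM Tris, 5 mM MgCl₂, pH 7.4. They were incubated with [³H]SQ-29548 and compound for 30 min at 25 °C, then filtered on GF/C and counted by scintillation. Nonspecific binding was set with 10 μM SQ-29548. Ki = IC50/(1 + L/Kd).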

The species entered for experiment [3] is Homo sapiens. As to the kind of experiment: Inhibition of U-46,619 (2 uM) induced platelet aggregation in human platelet rich plasma. Format: functional, organism-based. An outline of the steps:
(§1)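 Human volunteer blood was citrated 9:1 with 3.8% sodium citrate and spun at 90–140g for 10 min at room temperature to give PRP; platelet-poor plasma came from a 1400g spin and set 100% aggregation. PRP was preincubated 1 min with compound at various concentrations, then stimulated. Light transmission was recorded for 5 min. Percent inhibition was taken against vehicle, N = 3; IC50 is 50% inhibition.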

Experiment [4] is filed under the species Homo sapiens. Description: Inhibition of ADP (5 uM) induced platelet aggregation in human platelet rich plasma. It counts as functional, organism-based. Put shortly: as §1
The species entered for experiment [5] is Homo sapiens. Description: Inhibition of U-46,619 (4 uM) induced platelet aggregation in human platelet rich plasma. Format: functional, organism-based.
Experiment [6] concerns Monkey. Description: Ex vivo inhibition of platelet aggregation induced by ADP (5 uM) in cynomolgus monkey platelet rich plasma. It counts as functional, organism-based. To be noted: Cercopithecidae.
Experiment [7] concerns Monkey. As to the kind of experiment: Ex vivo inhibition of platelet aggregation induced by ADP (10 uM) in cynomolgus monkey platelet rich plasma. To be noted: Cercopithecidae.

Where only a bound is given, the exact number is not on record here.

Prostacyclin receptor, sequence (P43119 whole entry): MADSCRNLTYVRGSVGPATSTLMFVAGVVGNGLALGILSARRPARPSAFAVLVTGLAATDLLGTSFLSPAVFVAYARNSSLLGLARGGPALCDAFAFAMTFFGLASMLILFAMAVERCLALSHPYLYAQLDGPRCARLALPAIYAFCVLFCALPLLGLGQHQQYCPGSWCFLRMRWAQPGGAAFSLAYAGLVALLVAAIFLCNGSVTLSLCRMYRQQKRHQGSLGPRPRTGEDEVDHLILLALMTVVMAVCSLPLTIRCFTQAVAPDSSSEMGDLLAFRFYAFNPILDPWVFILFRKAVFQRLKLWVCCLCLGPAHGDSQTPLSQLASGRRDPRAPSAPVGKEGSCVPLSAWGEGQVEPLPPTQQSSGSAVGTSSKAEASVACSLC

As to `O=C(O)COc1cccc2c(CCSC(c3ccccc3)(c3ccccc3)C(F)(F)F)c(CO)oc12`, the figures for the Ki in experiment [1] and in experiment [2] were 760 nM and 150 nM, respectively. The IC50 in experiment [3] stood at 520 nM; in experiment [4] (Homo sapiens, Plasma) it was 1500 nM.

For `O=C(O)COc1cccc2c(CCCSCC(c3ccccc3)c3ccccc3)coc12`, the inhibitory constant (Ki) was 400 nM in experiment [1] and above 15000 nM in experiment [2]. Moreover, the IC50 in experiment [3] stood at 1400 nM; in experiment [4] (Homo sapiens, Plasma), 1700 nM.

In the case of `CC(c1ccccc1)(c1ccccc1)[S+]([O-])CCc1c(CO)oc2c(OCC(=O)O)cccc12` (stereo not given), the Ki in experiment [1] is above 10000 nM; in experiment [2], 51 nM. For the same compound, the half-maximal inhibitory concentration (IC50) in experiment [3] is 1700 nM; in experiment [4] (Homo sapiens, Plasma), 7900 nM.

Take `O=C(O)COc1cccc2c(CCSCC(c3ccccc3)c3ccccc3)coc12`: the figures for the Ki in experiment [1] and in experiment [2] were 80 nM and 3100 nM, respectively. In addition, the IC50 in experiment [3] is 510 nM; in experiment [4] (Homo sapiens, Plasma), 730 nM.

With `CCC(SCCc1c(CO)oc2c(OCC(=O)O)cccc12)(c1ccccc1)c1ccccc1`, the inhibition constant Ki in experiment [1] turned out to be 3400 nM; in experiment [2] it was 180 nM. Further, the half-maximal inhibitory concentration (IC50) in experiment [3] was determined as 3800 nM; in experiment [4] (Homo sapiens, Plasma), 56000 nM.

Take `O=C(O)COc1cccc2c(CCCSCCC(c3ccccc3)c3ccccc3)coc12`: the results for the Ki in experiment [1] and in experiment [2] were 2900 nM and above 15000 nM, respectively. Further, the IC50 was above 100000 nM in experiment [3] and above 100000 nM in experiment [4] (Homo sapiens, Plasma).

For `O=C(O)COc1cccc2c(CCSC(c3ccccc3)c3ccccc3)c(CO)oc12`, the inhibition constant (Ki) in experiment [1] amounted to 750 nM; in experiment [2] it was 88 nM. Also, the IC50 in experiment [3] is 460 nM; in experiment [4] (Homo sapiens, Plasma), 3300 nM.

With `O=C(O)COc1cccc2c(CCSCCC(c3ccccc3)c3ccccc3)coc12`, the Ki in experiment [1] was 560 nM; in experiment [2], above 10000 nM. Moreover, the IC50 turned out to be 5400 nM in experiment [3] and 5200 nM in experiment [4] (Homo sapiens, Plasma).

Take `CC(c1ccccc1)(c1ccccc1)S(=O)(=O)CCc1c(CO)oc2c(OCC(=O)O)cccc12`: the inhibition constant (Ki) in experiment [1] was 1900 nM; in experiment [2] it was 4.3 nM. Besides, the IC50 in experiment [3] came to 310 nM; in experiment [4] (Homo sapiens, Plasma) it was 3000 nM.

With `CC(SCCc1c(CCCO)oc2c(OCC(=O)O)cccc12)(c1ccccc1)c1ccccc1`, the Ki was 5800 nM in experiment [1] and 72 nM in experiment [2]. The IC50 was found to be 2900 nM in experiment [3] and 9000 nM in experiment [4] (Homo sapiens, Plasma).

With `O=C(O)COc1cccc2c1CCC=C2CCO/N=C(\c1ccccc1)c1cccnc1`, the IC50 in experiment [5] is 170 nM; in experiment [4] (Homo sapiens, Plasma), 170 nM.

As to `CCCC(SCCc1c(CO)oc2c(OCC(=O)O)cccc12)(c1ccccc1)c1ccccc1`, the Ki was above 2300 nM in experiment [1] and above 5900 nM in experiment [2]. The concentration for half-maximal inhibition (IC50) is 56000 nM in experiment [3] and above 100000 nM in experiment [4] (Homo sapiens, Plasma).

For `O=C(O)COc1cccc2c(CSCCC(c3ccccc3)c3ccccc3)coc12`, the figures for the Ki in experiment [1] and in experiment [2] were 580 nM and 3100 nM, respectively. The IC50 in experiment [3] amounted to 10000 nM; in experiment [4] (Homo sapiens, Plasma) it was 12800 nM.

For the compound `O=C(O)COc1cccc2c(CCSC(c3ccccc3)c3ccccc3)coc12`, in experiment [2], affinity was put at a Ki of 310 nM. For the same compound, the IC50 in experiment [3] was 560 nM; in experiment [4] (Homo sapiens, Plasma), 5900 nM.

Turning to `O=C(O)CCC/C=C\C[C@@H]1[C@H](CNNC(=O)Nc2ccccc2)[C@H]2CC[C@H]1O2`, the IC50 in experiment [5] is 21 nM; in experiment [4] (Homo sapiens, Plasma), above 10000 nM.

On to `O=C(O)COc1cccc2c(CSCC(c3ccccc3)c3ccccc3)coc12`, for which the inhibition constant Ki in experiment [1] came out at 680 nM; in experiment [2] it was 2500 nM. Also, the IC50 amounted to 17300 nM in experiment [3] and 19900 nM in experiment [4] (Homo sapiens, Plasma).

In the case of `CC(SCCc1coc2c(OCC(=O)O)cccc12)(c1ccccc1)c1ccccc1`, the Ki in experiment [1] came out at 570 nM; in experiment [2] it was 26 nM. In addition, the IC50 in experiment [3] amounted to 580 nM; in experiment [4] (Homo sapiens, Plasma) it was 8100 nM.

Consider `CC(SCCc1c(CO)oc2c(OCC(=O)O)cccc12)(c1ccccc1)c1ccccc1` [listing 1 of 2 here], for which the values for the Ki in experiment [1] and in experiment [2] were 530 nM and 4.5 nM, respectively. The IC50 is 170 nM in experiment [3] and 2200 nM in experiment [4].

`O=C(O)COc1cccc2c(CSC(c3ccccc3)c3ccccc3)coc12`: the values for the Ki in experiment [1] and in experiment [2] were 4700 nM and 5100 nM, respectively. Also, the IC50 in experiment [3] is above 100000 nM; in experiment [4] (Homo sapiens, Plasma), above 100000 nM.

Regarding `CC(SCCc1c(CO)oc2c(OCC(=O)O)cccc12)(c1ccccc1)c1ccccc1` [listing 2 of 2 here], the IC50 was 120 nM in experiment [5], 2200 nM in experiment [4], 3700 nM in experiment [6] and 140 nM in experiment [7].

Turning to `CC(SCCc1c(CCO)oc2c(OCC(=O)O)cccc12)(c1ccccc1)c1ccccc1`, the Ki was 210 nM in experiment [1] and 78 nM in experiment [2]. Moreover, the IC50 in experiment [3] worked out at 540 nM; in experiment [4] (Homo sapiens, Plasma), 710 nM.

For `CC#CCC(C)[C@H](O)/C=C/[C@@H]1[C@H]2c3cccc(CCCC(=O)O)c3O[C@H]2C[C@H]1O` (stereo not given in full) [BERAPROST SODIUM], the half-inhibitory concentration (IC50) in experiment [5] is 5.7 nM; in experiment [4] (Homo sapiens, Plasma), 7.6 nM.

Turning to `O=C(O)COc1cccc2c(CCCSC(c3ccccc3)c3ccccc3)coc12`, the inhibitory constant (Ki) in experiment [1] is 270 nM; in experiment [2], 3100 nM. Further, the concentration for half-maximal inhibition (IC50) in experiment [3] is 1600 nM; in experiment [4] (Homo sapiens, Plasma), 1900 nM.

Usually Ki stands for the equilibrium dissociation constant of an inhibitor or competing ligand from its target. In general, IC50 refers to the concentration that gives 50% inhibition.
